According to ChEMBL document CHEMBL1125811, “Potential antitumor agents. 63. Structure-activity relationships for side-chain analogues of the colon 38 active agent 9-oxo-9H-xanthene-4-acetic acid” (J Med Chem, 1991):

Experiments:
Mus musculus [1] = experiment: Optimal dose to achieve the level of activity cited in colon 38 tumors after intraperitoneal administration in mice.; assay type: functional
How it was run: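 BDF1 mice bearing s.c. colon 38 tumors (4-8 mm) given a single i.p. dose of sodium salt in water. Full dose profile run at 1.5-fold intervals. Tumors removed at 24 h for histological necrosis scoring. Optimal dose is the minimum dose in mg/kg reaching the cited activity level.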

Mus musculus [2] = species: Mus musculus; experiment: Ability to cause early haemorrhagic necrosis of colon 38 tumors in mice.; assay type: functional; set-up: concentration or dose not given beside the values
How it was run: (§1)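 Colon 38 fragments implanted s.c. in BDF1 mice and grown to 4-8 mm diameter. Single i.p. dose of sodium salt in water, escalated in 1.5-fold steps up to 750 mg/kg or the maximum nonlethal dose. Triplicate testing, groups of five mice. Tumors excised after 24 h, formalin-fixed, H&E-stained and scored histologically: ++ for 90-100% necrosis, + for 50-90%, - for consistently <50%.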

[3] = Relative measure of lipophilicity was determined by using 4'-(9-acridinylamino)-methanesulfonanilide as internal standard; assay type: physicochemical; details: octanol/water
How it was run: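 Rm determined by liquid-liquid chromatography, with AMSA as internal standard.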

[4] = Range of dose (highest nontoxic to minimum effective) over which 50-90% necrosis was achieved in mice; set-up: unit not given here
How it was run: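 Single i.p. dose of sodium salt in water to BDF1 mice bearing s.c. colon 38 tumors. Doses escalated 1.5-fold. Tumor necrosis read histologically at 24 h. Range recorded from highest nontoxic to minimum effective dose giving 50-90% necrosis, only where activity occurred at more than one dose level.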

Mus musculus [5] = species: Mus musculus; experiment: The compound was evaluated for its ability to cause early haemorrhagic necrosis of colon 38 tumors in mice; Value ranges from 50-90%; assay type: functional; how it was run: as §1

Row | Structure (SMILES) | OD (Mus musculus [1]) | Activity (Mus musculus [2]) | Rm [3] | Range [4] | Activity (Mus musculus [5])
1 | CCOP(=O)(O)Cc1cccc2c(=O)c3ccccc3oc12 | 750 mg/kg | <50% | -0.04 | – | –
2 | O=C(Cc1cccc2c(=O)c3ccccc3oc12)NS(=O)(=O)c1ccccc1 | 750 mg/kg | <50% | 0.51 | – | –
3 | Cc1cccc2c(=O)c3cccc([C@H](C)C(=O)O)c3oc12 | 65 mg/kg | >90% | – | – | –
4 | Cc1cccc2c(=O)c3cccc(C(C)C(=O)O)c3oc12 (configuration not stated) | 150 mg/kg | >90% | 0.88 | 150 | –
5 | CN(C)CCNC(=O)Cc1cccc2c(=O)c3ccccc3oc12 | 750 mg/kg | – | -0.27 | – | 90%
6 | O=C(O)Cc1cccc2c(=O)c3ccccc3oc12 | 220 mg/kg | >90% | 0.64 | – | –
7 | Cc1cccc2c(=O)c3cccc([C@@H](C)C(=O)O)c3oc12 | 220 mg/kg | >90% | – | 220 | –
8 | O=C(O)CCc1cccc2c(=O)c3ccccc3oc12 | 500 mg/kg | – | 0.7 | – | 90%
9 | O=C(O)C(F)c1cccc2c(=O)c3ccccc3oc12 (configuration not stated) | 750 mg/kg | <50% | 0.75 | – | –
10 | O=C(O)COc1cccc2c(=O)c3ccccc3oc12 | 750 mg/kg | <50% | 0.21 | – | –
11 | O=C(O)C(O)c1cccc2c(=O)c3ccccc3oc12 (configuration not stated) | 750 mg/kg | – | 0.04 | – | 90%
12 | O=c1c2ccccc2oc2c(CS(=O)(=O)O)cccc12 | 330 mg/kg | <50% | -0.59 | – | –
13 | O=C(O)c1cccc2c(=O)c3ccccc3oc12 | 220 mg/kg | <50% | 0.49 | – | –
14 | O=c1c2ccccc2oc2c(CP(=O)(O)O)cccc12 | 750 mg/kg | <50% | -0.48 | – | –
15 | COC(C(=O)O)c1cccc2c(=O)c3ccccc3oc12 (configuration not stated) | 750 mg/kg | <50% | 0.49 | – | –
16 | Cc1ccc2c(=O)c3cccc(CC(=O)O)c3oc2c1C [VADIMEZAN] | 30 mg/kg | >90% | 0.49 | 30 | –
17 | CN(C)CCOC(=O)Cc1cccc2c(=O)c3ccccc3oc12 | 330 mg/kg | – | -0.24 | – | 90%
18 | N=C(N)SCc1cccc2c(=O)c3ccccc3oc12 | 220 mg/kg | <50% | -0.2 | – | –
19 | NC(C(=O)O)c1cccc2c(=O)c3ccccc3oc12 (configuration not stated) | 750 mg/kg | – | -0.53 | – | 90%
20 | CC(C(=O)O)c1cccc2c(=O)c3ccccc3oc12 (configuration not stated) | 500 mg/kg | >90% | 0.85 | 500 | –
